The text below walks through data of ChEMBL document CHEMBL1132439, “Selective A(3) adenosine receptor antagonists: water-soluble 3, 5-diacyl-1,2,4-trialkylpyridinium salts and their oxidative generation from dihydropyridine precursors” (J Med Chem, 1999).

Molecules are shown by their SMILES. Where only a bound is given, the exact number is not on record here.

For assay [1], the target named is Adenosine receptor A2a (Rattus norvegicus, UniProt P30543). As to the kind of experiment: Displacement of [3H]CGS-21680 from Adenosine A2A receptor of rat striatal membranes. Format: cell membranes, Membrane. A digest of the protocol:
(§1)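 Rat striatal membranes prepared with adenosine deaminase 3 units/mL, also present in a 30 min preincubation at 30 °C and during radioligand incubation. Nonspecific binding defined with 20 μM 2-chloroadenosine. Compounds dissolved in DMSO, diluted in buffer (≤1% DMSO). Filtration over GF/B filters. IC50 from at least five competitor concentrations spanning 3 log units, converted to Ki by Cheng-Prusoff; n = 3–6, or % specific binding displaced at 10⁻⁴ M.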

Assay [2] concerns the target T1, Adenosine receptor A1 (Rattus norvegicus, UniProt P25099).
T1 sequence (P25099 whole entry): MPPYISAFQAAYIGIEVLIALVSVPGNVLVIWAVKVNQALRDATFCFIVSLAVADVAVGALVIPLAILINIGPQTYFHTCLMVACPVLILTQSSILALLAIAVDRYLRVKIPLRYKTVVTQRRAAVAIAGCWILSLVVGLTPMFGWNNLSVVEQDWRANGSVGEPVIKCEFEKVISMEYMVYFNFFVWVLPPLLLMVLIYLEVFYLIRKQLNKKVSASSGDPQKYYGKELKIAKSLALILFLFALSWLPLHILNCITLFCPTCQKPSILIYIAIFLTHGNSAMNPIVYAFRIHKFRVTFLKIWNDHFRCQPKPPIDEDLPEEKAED
Briefly: (§2) Displacement of [3H]R-PIA from Adenosine A1 receptor of rat brain membranes. The class given is cell membranes, Membrane. A digest of the protocol:
(§3)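 Rat cerebral cortex membranes prepared with adenosine deaminase 3 units/mL, also present in a 30 min preincubation at 30 °C and during radioligand incubation. Nonspecific binding defined with 10 μM 2-chloroadenosine. Compounds dissolved in DMSO, diluted in buffer (≤1% DMSO). Filtration over GF/B filters.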

For assay [3], the target named is T2, Adenosine receptor A1 (Rattus norvegicus) (UniProt P25099).
T2 sequence (whole entry): T1 sequence (P25099 whole entry)
Briefly: Displacement of [3H]R-PIA from Adenosine A1 receptor from rat brain membranes at 10^-4M. As to conditions: Membrane. Format: cell membranes. A digest of the protocol:
as §3
Background: Displacement assays read how much labelled ligand stays bound in the presence of the test substance.

In assay [4] the target is Adenosine receptor A2a (Rattus norvegicus) (UniProt P30543). Briefly: Displacement of [3H]CGS-21680 from Adenosine A2A receptor of rat striatal membranes at 10^-4M. The class given is cell membranes. As to conditions: Membrane. An outline of the steps: as §1
For assay [5], the target named is T2, Adenosine receptor A1 (Rattus norvegicus). Described as §2. The class given is cell membranes. As to conditions: Membrane. A digest of the protocol:
as §3

Sequence of Adenosine receptor A2a (P30543 whole entry): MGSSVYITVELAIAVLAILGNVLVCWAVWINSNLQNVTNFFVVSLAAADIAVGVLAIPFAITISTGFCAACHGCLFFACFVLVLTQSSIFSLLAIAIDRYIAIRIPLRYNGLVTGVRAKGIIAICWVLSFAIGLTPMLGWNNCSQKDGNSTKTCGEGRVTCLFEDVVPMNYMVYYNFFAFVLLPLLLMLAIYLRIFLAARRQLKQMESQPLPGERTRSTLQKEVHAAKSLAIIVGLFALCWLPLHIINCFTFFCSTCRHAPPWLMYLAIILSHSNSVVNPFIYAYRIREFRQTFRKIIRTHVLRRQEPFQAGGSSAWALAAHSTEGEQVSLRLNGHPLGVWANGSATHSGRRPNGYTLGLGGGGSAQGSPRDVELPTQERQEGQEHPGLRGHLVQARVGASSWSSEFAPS
Sequence of Adenosine receptor A2a (Rattus norvegicus) (P30543 whole entry): as above

On to `CCOC(=O)c1c(CC)c(C(=O)SCC)c(CC)[n+](C)c1C1CCCC1`, for which affinity in assay [1] was put at a Ki of 7.72 µM. `CCOC(=O)c1c(CCN2C(=O)c3ccccc3C2=O)c(C(=O)SCC)c(CC)[n+](C)c1-c1ccccc1`: the values for the Ki in assay [1] and in assay [2] were 2.15 µM and 1.53 µM, respectively. In turn, `CCOC(=O)c1c(CC)c(C(=O)SCC)c(C)[n+](C)c1-c1ccccc1` yielded an inhibitory constant (Ki) in assay [1] of 20.8 µM. This molecule yielded a Displacement in assay [3] of 22%. Taken in the same sequence, the figures for `CCCOC(=O)c1c(CC)c(C(=O)SCC)c(CC)[n+](C)c1-c1ccccc1` were 18.7 µM and less than 10%. In turn, `CCCOC(=O)c1c(CCSC(C)=O)c(C(=O)SCC)c(CC)[n+](C)c1-c1ccccc1` showed an inhibition constant Ki in assay [1] of 53.2 µM. In addition, the Displacement in assay [3] stood at 45%. `CCC[n+]1c(CC)c(C(=O)SCC)c(CC)c(C(=O)OCC)c1-c1ccccc1` registered a Displacement in assay [4] of 28%. Besides, the Ki in assay [2] is 76.9 µM. As to `CCOC(=O)c1c(CC)c(C(=O)SCC)c(C2CCC2)[n+](C)c1-c1ccccc1`, the results for the inhibitory constant (Ki) in assay [1] and in assay [2] were 33.2 µM and 88 µM, respectively.

For `CCCOC(=O)c1c(CCC)c(C(=O)SCCCF)c(CC)[n+](C)c1-c1ccccc1`, affinity in assay [1] was put at a Ki of 7.37 µM. The Displacement in assay [3] is less than 10%. In turn, `CCSC(=O)c1c(CC)c(C(=O)OCCF)c(-c2ccccc2)[n+](C)c1CC` gave a Ki in assay [1] of 56.6 µM. Also, in assay [3], the Displacement came out at 30%. As to `CCCOC(=O)c1c(CCC)c(C(=O)SCC)c(CCOCc2ccccc2)[n+](C)c1-c1ccccc1`, in assay [5], the Displacement was 21%. The affinity in assay [1] corresponds to a Ki of 11.9 µM. For `CCOC(=O)c1c(CC)c(C(=O)SCC)c(CC)[n+](C)c1-c1ccccc1`, the Ki amounted to 11.6 µM in assay [1] and 31.9 µM in assay [2].

Take `CCCCc1c(C(=O)SCC)c(CC)c(C(=O)OCC)c(-c2ccccc2)[n+]1C`: the inhibition constant (Ki) in assay [1] was 6.02 µM; in assay [2] it was 14.5 µM.

In assay [4], `CCOC(=O)c1c(CC)c(C(=O)SCC)c(CC)[n+](CC)c1-c1ccccc1` displayed a Displacement of 25%.

As for `CCCOC(=O)c1c(CCC)c(C(=O)SCC)c(CC)[n+](C)c1-c1ccccc1`, the figures for the Displacement in assay [4] and in assay [3] were 25% and less than 10%, respectively.

By Ki is commonly meant a measure of affinity in units of concentration, obtained from inhibition or displacement. Low readings indicate higher affinity, high ones lower affinity.
